Screening data: PubChem BioAssay, The Scripps Research Institute Molecular Screening Center
CHRM1 agonist: human M1 muscarinic receptor agonism; CHO-K1 hM1, Fluo-8 calcium fluorescence, agonist mode; 0% DMSO, 100% acetylcholine EC100; activation, % at 3 µM; 360,000 tested, 0.33% active; AID 588814;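 active = activation above the run's mean compound activation plus 3 SD, cut at about 16% in these data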;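 note: peak over basal fluorescence ratio within a 140 s kinetic read after compound addition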
M5 PAM: CHRM5 positive allosteric modulation | P08912 | CHO-K1 hM5, Fluo-8 calcium, ACh EC20 PAM; 0% = ACh EC20, 100% = ACh EC100 | activation, % at 3 µM | 360,000 tested, 0.3% active;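 active = activation above the run cutoff, the mean activation of all test compounds plus 3 SD, cut at about 18% in these data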
Target sequence (P08912 whole entry, looked up): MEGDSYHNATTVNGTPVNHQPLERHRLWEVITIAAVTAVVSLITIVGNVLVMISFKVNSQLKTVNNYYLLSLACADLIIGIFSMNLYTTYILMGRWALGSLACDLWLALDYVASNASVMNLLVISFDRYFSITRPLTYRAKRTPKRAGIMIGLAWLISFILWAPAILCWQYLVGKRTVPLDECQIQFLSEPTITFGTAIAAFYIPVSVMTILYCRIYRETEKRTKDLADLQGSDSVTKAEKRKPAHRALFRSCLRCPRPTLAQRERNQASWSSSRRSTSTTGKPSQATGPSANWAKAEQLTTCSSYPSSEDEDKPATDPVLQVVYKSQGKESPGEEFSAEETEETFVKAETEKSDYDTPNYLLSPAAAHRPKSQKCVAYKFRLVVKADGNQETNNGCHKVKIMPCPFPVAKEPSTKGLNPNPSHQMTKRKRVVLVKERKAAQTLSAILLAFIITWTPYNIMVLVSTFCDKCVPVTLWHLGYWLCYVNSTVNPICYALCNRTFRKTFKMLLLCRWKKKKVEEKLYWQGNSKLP
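system = human M5 receptor in CHO-K1 cells | reagent = EC20 acetylcholine as agonist stimulus | compound dosing = single-point, 3 µM nominal | incubation = Fluo-8 loading 80 min at 37 °C plus 30 min room temperature | detection = Fluo-8 calcium dye fluorescence, kinetic read | benchmarks = low control EC20 acetylcholine (0%), high control EC100 acetylcholine (100%)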
CHRM1 PAM: potentiates human M1 receptor response to acetylcholine. CHO-K1 hM1, Fluo-8 calcium fluorescence, ACh EC20; 0% = ACh EC20, 100% = maximal ACh. activation, % at 3 µM. 360,000 tested, 0.088% active. P11229; in the data active = activation above about 19%, passing the limit was not always enough
CHRM1 antagonist: antagonists of human M1 muscarinic receptor; CHO-K1 hM1, Fluo-8 calcium fluorescence, ACh EC80 antagonist; P11229; inhibition, % at 3 µM; AID 588852; 360,000 tested, 1.3% active;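 active = percent inhibition above its own plate's cutoff, namely the mean of that plate's compound wells plus 3 SD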;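 note: peak over basal fluorescence ratio during 140 s after agonist addition; 0% = ACh EC80 plus DMSO and 100% = DMSO alone without agonist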
M5 ag: agonists of human muscarinic M5 receptor (CHRM5). P08912. CHO-K1 hM5 cells, Fluo-8 calcium fluorescence; 0% DMSO wells, 100% maximal acetylcholine response. activation, % at 3 µM. 360,000 tested, 0.19% active. AID 624037;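 active = activation above the run's mean over test compounds plus 3 SD, cut at about 23% in these data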;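 note: signal is peak over basal fluorescence ratio across the kinetic read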
M5 antag: blocks acetylcholine activation of human M5 receptor; P08912; inhibition, % at 3 µM; 360,000 tested, 0.59% active; AID 624040; CHO-hM5 cells, Fluo-8 calcium fluorescence, ACh EC80;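 active = inhibition above a per-plate cutoff, the mean of that plate's test compounds plus 3 SD, cut at about 27% in these data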;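 note: 0% = acetylcholine EC80 with DMSO and 100% = DMSO without agonist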
The depositor's hits bear a star; . = no result given. Only some compounds are listed: those with a hit (about 2% of all), similar ones and a draw of the others.

SMILES	CHRM1 agonist	M5 PAM	CHRM1 PAM	CHRM1 antagonist	M5 ag	M5 antag
O=C(Nc1ccccc1)c1[nH]ncc1[N+](=O)[O-]	-2.8	16.4	4.4	-2.4	-6.5	-10.5
NC1=NC(=O)C(=Cc2ccccc2)S1	5.3	2.9	27.2*	-5.5	2.2	-7.9
CCOC(=O)[C@@H]1[C@H]2COc3cc(OC)ccc3[C@H]2N2C(=O)N(c3ccc(C(F)(F)F)cc3)C(=O)[C@]12C	4.4	-20.6	-20.6	41.2*	9.6	5.8
CCOc1ccc(NC(=O)Nc2nc(SCC)ns2)cc1	6.5	-25.1	-14.4	21.6	7.8	32.6*
O=C(NCc1ccccc1)NCC12CC3CC(CC(C3)C1)C2	-2.1	-15.1	-11.5	28.4	8.7	14.8
CC1CCN(CC(=O)N2c3ccccc3CCc3ccccc32)CC1	-7.0	-14.2	-27.1	72.2*	-8.0	11.9
CCc1nn(CC(=O)NCCCN(CC)Cc2ccccc2)c(=O)c2cc3sccc3n12	-12.7	-3.7	-27.6	43.6*	0.7	5.2
CCOC(=O)C1CCN(CCC(=O)Nc2cccc(Cl)c2C)CC1	13.0	-1.0	-7.4	-5.3	-2.5	0.1
Cc1cccc(C=Nc2ccc3c4c(cccc24)CC3)c1O	2.6	-8.9	-3.5	12.1	33.8*	24.0
O=C(NCc1ccc(Cl)nc1)c1ccc2nc([C@@H]3O[C@H](CO)[C@H](O)[C@H](O)[C@H]3O)[nH]c2c1	2.1	5.0	7.8	-10.6	-0.7	3.7
CCN(CC)CCOC(=O)C1(c2ccc([N+](=O)[O-])cc2)CCCC1	-5.3	-18.8	-25.8	95.9*	-1.7	83.8*
O=C1CCC(C(=O)N2CCCO2)CN1Cc1cccc(C(F)(F)F)c1 (centres undefined)	0.7	19.0*	14.4	-6.4	-2.2	-29.8
COc1ccc(S(=O)(=O)N2CCOCC2)cc1NC(=O)c1ccc(SC)cc1OC	-4.3	-0.6	7.3	-22.9	-2.2	-10.3
COc1ccc(CCNS(=O)(=O)c2ccc3c(c2)NC(=O)CCS3)cc1OC	-2.5	20.2*	10.9	-16.4	5.7	-6.1
CC(C)(O)C#Cc1ccc(C(=O)N2CCCC2C(=O)O)s1 (centres undefined)	-2.2	-1.9	-2.0	-24.9	-1.0	-12.1
CCCNC(=O)Nc1ccc2c(c1)OC[C@H](C)N(C(=O)C1CCCCC1)C[C@@H](C)[C@H](OC)CN(C)C2=O	.	-3.8	.	.	-1.2	4.2
Cc1cccc(C)c1C(O)c1ncc(-c2cccc(F)c2)[nH]1 (centres undefined)	-3.4	-2.5	7.2	-11.4	0.1	4.0
CCOC(=O)C1=C(CC)Nc2ccccc2N/C1=N\S(=O)(=O)c1cc(Br)ccc1Br	-3.0	-16.1	-29.7	34.0*	2.1	64.7*
Cc1ccc(C(=O)NC(=S)NNC(=O)c2ccccc2O)cc1	-1.4	-3.4	-4.6	8.3	1.3	8.3
O=C(c1ccncc1)N(Cc1ccccc1)Cc1nc2ccccc2c(=O)[nH]1	-2.7	29.1*	1.3	5.2	6.5	-3.3
Cc1ccccc1OCC(=O)OC1CCN(C)CC1	-6.1	-19.0	-18.0	32.0*	-7.7	7.9
C/C(CC(=O)Nc1ccc(Cl)cc1Cl)=N\NC(=O)C(=O)N1CCCC1	-0.8	2.5	10.4	-10.8	-1.2	0.5
COc1ccc2c3c(ccc2c1)C(=O)/C(=C/O)CC3	0.2	-6.2	8.1	-9.7	-0.8	18.3
COc1ccc(-c2cc(NC=O)c3ncc(-c4cccc(C(=O)NCCN(C)C)c4)n3c2)c(OC)c1	-9.5	1.9	-33.2	85.3*	-0.4	-0.5
COc1cc2c(cc1OC)C(=O)N1[C@H]3c4ccccc4OC[C@@H]3[C@H](c3ccccc3)[C@]1(C)C(=O)N2	-4.0	-2.3	4.3	0.3	2.4	11.0
SMILES	CHRM1 agonist	M5 PAM	CHRM1 PAM	CHRM1 antagonist	M5 ag	M5 antag
NC(=O)c1cccc(-c2ccnc3c2CC(C(=O)Nc2cccc(Oc4ccccc4)c2)O3)c1 (centres undefined)	-4.3	-7.3	-0.3	4.2	0.7	8.2
CNS(=O)(=O)c1ccc(CNC[C@H]2O[C@@H](n3cnc4c(=O)[nH]c(N)nc43)[C@H](O)[C@@H]2O)cc1	-4.2	5.6	-0.1	-10.7	1.1	-6.6
COc1ccc(NC(=O)CN(C)C(=O)c2cccc(S(=O)(=O)N3CCN(Cc4ccccc4)CC3)c2)cc1	-1.2	0.8	6.7	-7.2	-3.8	-2.2
O=[N+]([O-])c1cc(C(F)(F)F)cc([N+](=O)[O-])c1NCCNC(=S)Nc1ccc(Cl)c(Cl)c1	3.7	-24.8	-10.0	29.9	10.1	35.5*
OC(CN1CCCCC1)CN(c1ccccc1)c1ccccc1 (centres undefined)	-9.5	-27.4	-25.2	51.1*	-10.6	8.1
COc1ccc(C(NC(=O)C2CCN(Cc3ccc(Oc4ccccc4)cc3)CC2)c2ccccn2)cc1 (centres undefined)	-2.5	-13.8	-13.6	2.5	-1.3	7.5
CN1CCC(OC(=O)COc2ccc(Br)cc2)CC1	-12.8	-13.0	-32.3	30.6*	-10.5	10.1
COc1ccc(-n2nc(C(=O)NCC(=O)N3CCN(Cc4ccccc4)CC3)c3ccccc3c2=O)cc1OC	14.5	-11.8	-7.8	22.9	-1.2	29.3*
CCc1nn(CC(=O)NCCCN2CCN(CC)CC2)c(=O)c2cc3occc3n12	-2.5	5.8	24.0*	-19.4	-1.2	-9.5
CCc1ccccc1NC(=O)NC1CC2CCC(C1)N2Cc1cccs1 (centres undefined)	-12.8	-11.0	-31.5	45.0*	-6.2	-3.6
CCN(CC)CCOCCOC(=O)C(CC)(CC)c1ccccc1	-6.1	-16.9	-20.0	38.0*	-21.1	8.6
COC(=O)c1ccc(CSc2nc3ccccc3c(=O)n2Cc2ccco2)o1	-5.1	-14.0	-20.2	36.0*	-4.4	19.4
COc1cc[n+]([O-])cc1[N+](=O)[O-]	-1.4	3.2	5.8	-11.1	0.8	0.4
COc1ccc(/C(O)=C2/C(=O)C(=O)N(CCCN3CCOCC3)C2c2ccc(OC)cc2)cc1 (centres undefined)	-4.4	-10.6	-7.1	5.7	-5.5	32.5*
COc1ccc(OCC(=O)OC2CCN(C)CC2)cc1	-3.2	1.3	5.8	-1.6	-3.9	-0.6
CCC(C(=O)NCc1cccs1)n1nc(C)n2c(cc3occc32)c1=O (centres undefined)	-1.4	26.1*	13.8	-9.4	1.0	-28.6
COC1OC(COCc2ccccc2)C(N)C(OCc2ccccc2)C1OCc1ccccc1 (centres undefined)	-1.9	-14.9	-27.6	41.7*	-3.3	18.7
CCOC(=O)C1CCCN(C(=O)c2sc3nc(-c4ccc(OC)cc4)cn3c2C)C1 (centres undefined)	28.4*	-4.4	-5.5	-0.9	6.0	-7.0
